Compound activity (PubChem BioAssay)
SENP8 block-1 = SENP8 protease inhibition | AID 2540 | inhibition, % at 10 µM | purified SENP8, Z-RLRGG-aminoluciferin cleavage, luminescence | hit rate 1.2% among 330,000 | Q96LD8; in the data active = inhibition above about 50%
Target sequence (Q96LD8 whole entry, looked up): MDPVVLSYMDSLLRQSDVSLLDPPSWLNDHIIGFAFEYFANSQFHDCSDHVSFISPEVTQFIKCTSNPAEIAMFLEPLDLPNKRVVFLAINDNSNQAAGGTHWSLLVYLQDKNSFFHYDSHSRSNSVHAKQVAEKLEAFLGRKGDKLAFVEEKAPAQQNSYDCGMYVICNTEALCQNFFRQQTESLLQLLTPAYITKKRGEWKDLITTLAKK
SENP8 block-2 = inhibitors of human SENP8 protease | Q96LD8 | recombinant SENP8, Nedd8 substrate fluorescence | inhibition, % at 20 µM | hit rate 0.64% among 360,000 | AID 602440; in the data active = inhibition mostly above about 40%, no sharp cut-off; inactive = mostly below about 27%
SENP6 inh = inhibitors of human SENP6 protease | Q9GZR1 | Recombinant SENP6 catalytic domain, aminoluciferin luminescence | inhibition, % at 10 µM | hit rate 1.8% among 330,000;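 active = inhibition above about 50% at the single tested dose, limit read from the data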
SENP1 FRET inh = blocks the human SENP1 SUMO protease catalytic domain; Q9P0U3; recombinant SENP1 catalytic domain, CyPet-SUMO1-YPet FRET cleavage; inhibition, % at 10 µM; hit rate 0.21% among 360,000; AID 624204;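 active = inhibition at least 30% at 10 µM, raw YFP signal under a set limit, fluorescence ratio 0.5 to 1.5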
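Controls: no-enzyme wells low, DMSO-plus-enzyme wells high control. Test system: human recombinant His6-tagged SENP1 catalytic domain enzyme. Reagent: SFCypet-SUMO1-SFYpet FRET protein substrate, 25 nM final. Doses: one dose per compound, 10 µM, 0.5% DMSO. Detection: FRET, CFP and YFP emission. Timing: 50 min reaction at room temperature.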
SENP7 block = blocks the human protease SENP7 | Q9BQF6 | recombinant SENP7, Z-RLRGG-aminoluciferin luminescence, 40 min | inhibition, % at 5 µM | hit rate 1.5% among 330,000;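 active = inhibition above about 50% at the single test dose, limit read from the data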
Target sequence (Q9BQF6 706-1050 limits assumed): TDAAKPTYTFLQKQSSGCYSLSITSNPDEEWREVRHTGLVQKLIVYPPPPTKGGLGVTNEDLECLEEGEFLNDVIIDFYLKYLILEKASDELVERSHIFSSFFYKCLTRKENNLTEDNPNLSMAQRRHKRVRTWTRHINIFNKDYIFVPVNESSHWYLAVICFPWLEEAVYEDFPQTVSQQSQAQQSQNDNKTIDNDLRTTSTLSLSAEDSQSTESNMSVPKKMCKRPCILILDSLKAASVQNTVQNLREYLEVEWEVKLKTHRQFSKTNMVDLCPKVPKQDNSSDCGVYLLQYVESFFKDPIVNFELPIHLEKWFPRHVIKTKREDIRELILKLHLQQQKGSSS
SENP8 conf = confirmation of human SENP8 protease inhibitors. shares compounds with SENP7 block. Recombinant SENP8, Z-RLRGG-aminoluciferin luminescence, 60 min. inhibition, % at 12.5 µM. hit rate 40% among 6,200;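 active = mean inhibition across replicates above about 50%, limit read from the data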
SENP6 confirm = human SENP6 inhibition, confirmed. shares compounds with SENP7 block. inhibition, % at 12.5 µM. hit rate 58% among 6,200. AID 488915. recombinant SENP6, Z-RLRGG-aminoluciferin luminescence
SENP7 conf = human SENP7 inhibition, confirmed. recombinant SENP7, Z-RLRGG-aminoluciferin luminescence, 40 min. hit rate 69% among 6,200. shares compounds with SENP7 block. inhibition, % at 12.5 µM
Casp3 SENP sel = inhibits human caspase-3 in SENP selectivity test; hit rate 60% among 6,200; inhibition, % at 12.5 µM; shares compounds with SENP7 block; purified caspase-3, Z-DEVD-aminoluciferin luminescence, 60 min;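 active = mean inhibition above about 50%, limit read from the data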
Luc interf = counter-screen for SENP inhibitors: luminescence interference | hit rate 39% among 6,200 | Pre-incubated SENP8/Z-RLRGG-aminoluciferin, luciferase luminescence interference | inhibition, % at 12.5 µM | shares compounds with SENP7 block;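 active = mean inhibition above about 50% when retested at one dose, limit read from the data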
Numbers stand for hits; - = inactive; . = not tested or not shown. Compounds with a hit are over-represented: about 2.5% of the library has one in this group of screens.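 The calls were made as follows, unless noted: active = mean inhibition above about 50% in the one-dose retest (limit read from the data); inactive = the rest.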

SMILES	SENP8 block-1	SENP8 block-2	SENP6 inh	SENP1 FRET inh	SENP7 block	SENP8 conf	SENP6 confirm	SENP7 conf	Casp3 SENP sel	Luc interf
Fc1ccc(CSc2nc3ccccc3[nH]2)cc1	71.0	-	82.9	-	-	82.6	78.7	93.9	74.2	78.7
CC1(C(=O)Nc2nnc(C(C)(C)C)s2)Cc2ccccc2C(=O)O1 (stereo not drawn)	-	-	-	-	101	-	-	-	-	-
Cc1cc(C)cc(N(CC(=O)NC2CCC(C)CC2)S(=O)(=O)c2c(C)[nH]c(=O)[nH]c2=O)c1 (stereo not drawn)	-	-	-	-	-	.	.	.	.	.
O=C(Nc1ccccc1)Nc1ccccc1C(=O)NCc1ccccc1	-	-	-	-	52	-	-	74	-	-
N#Cc1c(NC(=O)c2ccc(Br)o2)n(-c2ccccc2)c2nc3ccccc3nc12	93	-	-	-	77	-	90	82	-	-
CCOn1c(SCC)nc2ccccc2c1=O	-	-	-	-	-	.	.	.	.	.
Oc1ccccc1-c1cc(-c2ccccc2)no1	86	-	84	-	96	87	88	101	84	64
O=[N+]([O-])c1ccccc1CNCCCCCO	-	-	-	-	-	.	.	.	.	.
Nc1ccc(Oc2ccc3c(c2)C(=O)N(CC2CCCO2)C3=O)cc1 (stereo not drawn)	-	-	-	-	-	.	.	.	.	.
Cc1c(N=Nc2c(-c3ccc([N+](=O)[O-])cc3)[nH]n(C(N)=S)c2=O)cccc1[N+](=O)[O-]	.	-	.	-	.	.	.	.	.	.
O=c1c(-c2ccc(F)cc2)coc2cc(O)ccc12	82.3	-	86.3	-	-	89.5	90.2	99.0	93.7	89.6
O=C(C1CC1)N1N=C(C2CCCCC2)CC1(O)C(F)(F)F (stereo not drawn)	-	-	-	-	-	.	.	.	.	.
Cc1ccc(CN2CC(C(=O)NCCCSc3ccccc3)CC2=O)cc1 (stereo not drawn)	-	-	-	-	-	.	.	.	.	.
Cc1ccc(Nc2nc(-c3ccccc3)cs2)nc1	91	-	-	-	89	85	97	102	84	72
Cc1noc(C)c1C(=O)Nc1nc(-c2cccs2)cs1	-	-	-	-	-	.	.	.	.	.
Cc1ccc(/C=C/C(=O)c2ccc(C)cc2)cc1	-	-	52	-	-	-	-	-	-	-
CC(C)CC(=O)Nc1ncc([N+](=O)[O-])s1	-	-	-	-	-	.	.	.	.	.
COc1cc(/C=N/N=C(N)N)ccc1OCc1ccc(Cl)cc1	-	-	-	-	-	.	.	.	.	.
Cc1nn(C)cc1/C=C/C(=O)c1ccc(O)cc1	-	-	53	-	-	-	-	-	-	-
O=C1NCCCC2c3c(cc(Br)c(O)c3Br)OC12N1CCOCC1 (stereo not drawn)	-	-	-	-	-	.	.	.	.	.
Nc1cccc2cc(-c3ccccc3)oc12	-	-	55	-	-	-	-	72	-	53
Cc1ncoc1C(=O)Nc1ccc2c(c1)OCCO2	60	-	64	-	77	70	66	89	91	72
Cc1nc(-c2cc(-c3nc(-c4ccc(C(F)(F)F)cc4)no3)no2)cs1	-	-	-	-	-	.	.	.	.	.
COc1cccc(-c2ccc3c(c2)O[C@@H](CN(C)C(=O)C2CCOCC2)[C@H](C)CN([C@H](C)CO)S3(=O)=O)c1	.	-	.	-	.	.	.	.	.	.
COc1ccc(CSc2nc3ccccc3[nH]2)cc1	88	-	96	-	94	92	94	100	92	93
SMILES	SENP8 block-1	SENP8 block-2	SENP6 inh	SENP1 FRET inh	SENP7 block	SENP8 conf	SENP6 confirm	SENP7 conf	Casp3 SENP sel	Luc interf
COc1ccc(-c2nn(-c3ccccc3)cc2C=O)cc1[N+](=O)[O-]	-	-	-	-	-	.	.	.	.	.
Nc1nnnn1/N=C/c1ccc(Br)cc1	-	-	-	-	-	.	.	.	.	.
O=C(NCc1ccccc1)C(c1cc2ccccc2o1)n1c(=O)c(-c2ccccc2)nc2ccccc21 (stereo not drawn)	.	-	.	-	.	.	.	.	.	.
CCCC(=O)Nc1ccc2oc(-c3ccc(OC)c(Br)c3)nc2c1	-	-	-	-	51	-	-	-	-	-
O=C(C(=O)N1CCN(C(=O)c2ccco2)CC1)c1cc2ccccc2o1	.	-	.	-	.	.	.	.	.	.
N#Cc1c(N)[nH]c(C(=O)c2ccccc2)c1-c1ccc(Cl)cc1	.	-	.	-	.	.	.	.	.	.
C[C@@H]1CCCCO[C@@H](CN(C)S(=O)(=O)c2cn(C)cn2)[C@@H](C)CN([C@H](C)CO)C(=O)c2cc(N(C)C)ccc2O1	.	-	.	-	.	.	.	.	.	.
Cc1ccc(NC(=O)c2cc3ccccc3o2)cc1Cl	-	-	-	-	-	.	.	.	.	.
C[C@H](CO)N1C[C@H](C)[C@@H](CN(C)Cc2ccc(C(=O)O)cc2)Oc2c(NS(=O)(=O)c3cn(C)cn3)cccc2C1=O	-	-	-	-	-	.	.	.	.	.
Cc1ccc(C(=O)CC2SC(N)=NC2=O)cc1 (stereo not drawn)	-	-	-	-	77	-	-	-	-	-
CC(C)OCCCNC(=O)c1ccc(CN2CCc3ccccc3C2)cc1	-	-	-	-	-	.	.	.	.	.
Cc1cc(C(F)(F)F)c(C#N)c(SCC(=O)Nc2nc3ccccc3s2)n1	89	-	80	-	91	-	-	-	-	-
COc1ccc2nc(N3CCC(C)CC3)c(C#N)cc2c1	-	-	72.5	-	-	-	-	-	-	-
CCOC(=O)c1ccc(NC(=O)N2CCc3ccccc32)cc1	76.7	-	91.0	-	95.6	-	80.8	95.2	76.5	-
Cc1ncoc1C(=O)Nc1ccc(Oc2ccccc2)cc1	-	-	62	-	56	51	-	78	-	62
NC(=O)c1c(NC(=O)CN2CCN(S(=O)(=O)c3ccccc3)CC2)sc2c1CCC2	-	-	-	-	-	.	.	.	.	.
CCCCn1c(N)c(N(CCOC)C(=O)c2ccc3c(c2)OCCO3)c(=O)[nH]c1=O	-	-	-	-	-	.	.	.	.	.
COc1cccc(-c2nc3ccc(O)cc3c(=O)o2)c1	73.7	-	88.6	-	87.1	-	80.8	96.3	80.0	87.1
C/C(=N\NC(=O)c1ccncc1)c1cc2ccccc2oc1=O	-	-	-	-	-	.	.	.	.	.
CCOC(=O)C1CCN(C2=C(NS(=O)(=O)c3ccc(Br)cc3)C(=O)c3ccccc3C2=O)CC1	-	50	53	-	-	-	-	-	-	-
CC(C)CCc1noc(CN2CCN(c3ccc(Cl)cn3)CC2)n1	-	-	-	-	-	.	.	.	.	.
Nc1c(N2CCCC2)cc(Cl)c2nonc12	83	-	91	61	-	-	86	74	-	-
Cc1cc(C)nc(Nc2nc(-c3ccccc3)cs2)n1	82	-	74	-	90	-	-	-	-	-
CC1(/[N+]([O-])=C/c2cccc(Cl)c2)CCCCC1=O (stereo not drawn)	-	-	-	-	-	.	.	.	.	.
